In ChEMBL document CHEMBL4334478, “Isolation, Structural Elucidation, Optical Resolution, and Antineuroinflammatory Activity of Phenanthrene and 9,10-Dihydrophenanthrene Derivatives from Bletilla striata” (J Nat Prod, 2019) one finds IC50 data, which are given here for 21 molecules.

For the first test, the system named is BV-2. The experiment in a line: Antineuroinflammatory activity against mouse BV2 cells assessed as inhibition of LPS-induced NO production incubated for 24 hrs by Griess assay. It is filed as functional, cell-based. Particulars: Mus musculus, BV-2, 24 h; read-out: IC50; call rule not given here. The method, boiled down:
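Griess read-out of nitrite in LPS-stimulated BV-2 microglia, with cell viability checked in parallel by MTT. Minocycline served as positive control. IC50 values are reported as mean ± SEM.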
On the technique in general: The Griess reaction detects nitrite, a stable product of nitric oxide.
On to `COc1cc(O)cc2c1-c1cc(-c3c(O)cc(OC)c4c3CCc3cc(O)ccc3-4)c(O)cc1CC2`, for which the concentration for half-maximal inhibition (IC50) stood at 12 µM.

`OC[C@H]1O[C@@H](Oc2ccc(Cc3c(O)ccc4c3CCc3cc(O)ccc3-4)cc2)[C@H](O)[C@@H](O)[C@@H]1O`: the IC50 was 17.9 µM.

Consider `COc1c(O)c(O)cc2ccc3cc(O)ccc3c12`, for which the IC50 is 30 µM.

Take `COc1c(O)cc2c(c1OC)-c1ccc(O)cc1CC2` [ERIANTHRIDIN]: the IC50 came to 93.5 µM.

Regarding `COc1cc([C@@H]2Oc3cc(OC)c4c(c3[C@H]2CO)CCc2cc(O)ccc2-4)cc(OC)c1O`, the IC50 was determined as 18.5 µM.

Consider `COc1ccc2c(c1O)CCc1c(Cc3ccc(O)cc3)c(O)cc(OC)c1-2`, for which the IC50 stood at 49 µM.

With `COc1c(Cc2ccc(O)cc2)c(O)cc2c1-c1ccc(O)cc1CC2`, the IC50 amounted to 34.6 µM.

As for `COc1ccc2c(ccc3c(Cc4ccc(O)cc4)c(O)cc(OC)c32)c1`, the IC50 turned out to be 82 µM.

On to `COc1cc(O)cc2c1-c1ccc(O)cc1CC2`, for which the concentration for half-maximal inhibition (IC50) came to 15.2 µM.

For the molecule `COc1cc(O)c2c(c1Cc1ccc(O)cc1)CCc1cc(O)ccc1-2`, the half-maximal inhibitory concentration (IC50) was in the range of 12 to 30 µM.

Consider `CN(C)c1ccc(O)c2c1C[C@H]1C[C@H]3[C@H](N(C)C)C(O)=C(C(N)=O)C(=O)[C@@]3(O)C(O)=C1C2=O` [MINOCYCLINE], for which the IC50 lay within 27.2 to 35.7 µM.

In the case of `COc1cc(O)cc2c1-c1cc(-c3c(O)cc(OC)c4c3ccc3cc(O)ccc34)c(O)cc1CC2`, the IC50 is 22.1 µM.

Turning to `COc1c(O)ccc2c1ccc1c(-c3c(O)cc(OC)c4c3ccc3c(OC)c(O)ccc34)c(O)cc(OC)c12`, the half-maximal inhibitory concentration (IC50) turned out to be 1 µM.

Consider `COc1cc(O)c2c(c1-c1c(OC)cc(O)c3c1CCc1cc(O)ccc1-3)CCc1cc(O)ccc1-2`, for which the IC50 was determined as 39.4 µM.

Regarding `COc1cc(O)c(Cc2ccc(O)cc2)c2ccc3cc(O)ccc3c12`, the IC50 amounted to 30.2 µM.

Regarding `COc1cc(CCc2cccc(O)c2)c(-c2c(O)cc(O)c3c2CCc2cc(O)ccc2-3)c(OC)c1`, the half-inhibitory concentration (IC50) was 60.7 µM.

For `COc1cc(O)cc(CCc2cccc(O)c2)c1-c1c(OC)cc(O)c2c1CCc1cc(O)ccc1-2`, the 50% inhibitory concentration (IC50) is 1.9 µM.

As to `COc1cc(O)c(-c2c(O)cc(OC)c3c2ccc2cc(O)ccc23)c2c1-c1ccc(O)cc1CC2` [CIRRHOPETALANTHRIN], the IC50 stood at 46.8 µM.

Regarding `COc1cc2c(ccc3c(-c4c(O)cc(OC)c5c4ccc4cc(O)ccc45)c(O)cc(OC)c32)cc1O`, the half-inhibitory concentration (IC50) was 5 µM.

For `COc1cc([C@H]2Oc3cc4c(cc3[C@@H]2COC(C)=O)-c2c(cc(O)cc2OC)CC4)ccc1O`, the IC50 was 24.8 µM.

The test is the same for the next values; noted with them: bv-2.
For `COc1cc(O)c2c(ccc3cc(O)ccc32)c1-c1c(OC)cc(O)c2c1ccc1cc(O)ccc12`, the half-inhibitory concentration (IC50) result is given as “Not Active”.

In general, IC50 refers to the concentration at which inhibition is half-maximal.
